Results taken from ChEMBL document CHEMBL1649314, “Experimental murine scedosporiosis: histopathology and azole treatment” (2010).
Values after ≈ are worked out from the molar mass of the structure shown. Active and inactive are the calls of the source. The rule behind the calls is not given here.

Columns and labels:
Scedosporium apiospermum [1] = experiment: Antifungal activity against Scedosporium apiospermum IHEM 14464 infected in immunosuppressed OF1 mouse assessed as reduction in kidney fungal burden at 40 mg/kg, po BID administered 24 hrs postinfection for 10 days measured after 20 days; type: functional, organism-based; set-up: dose 40 mg/kg
Scedosporium apiospermum [2] = experiment: Antifungal activity against Scedosporium apiospermum CBS 117407 by broth dilution method; type: functional
Scedosporium aurantiacum [3] = experiment: Antifungal activity against Scedosporium aurantiacum IHEM 15458 infected in immunosuppressed OF1 mouse assessed as reduction in kidney fungal burden at 40 mg/kg, po BID administered 24 hrs postinfection for 10 days measured after 20 days; type: functional, organism-based; set-up: dose 40 mg/kg
Scedosporium aurantiacum [4] = experiment: Antifungal activity against Scedosporium aurantiacum IHEM 15458 infected in immunosuppressed OF1 mouse assessed as reduction in kidney fungal burden at 20 mg/kg, po BID administered 24 hrs postinfection for 10 days measured after 20 days; type: functional, organism-based; set-up: dose 20 mg/kg
Scedosporium apiospermum [5] = experiment: Antifungal activity against Scedosporium apiospermum IHEM 14464 by broth dilution method; type: functional
Scedosporium apiospermum [6] = experiment: Antifungal activity against Scedosporium apiospermum CBS 117407 infected in immunosuppressed OF1 mouse assessed as reduction in kidney fungal burden at 20 mg/kg, po BID administered 24 hrs postinfection for 10 days measured after 20 days; type: functional, organism-based; set-up: dose 20 mg/kg
Scedosporium apiospermum [7] = experiment: Antifungal activity against Scedosporium apiospermum CBS 117407 infected in immunosuppressed OF1 mouse assessed as reduction in brain fungal burden at 20 mg/kg, po BID administered 24 hrs postinfection for 10 days measured after 20 days; type: functional, organism-based; set-up: dose 20 mg/kg
Scedosporium boydii [8] = experiment: Antifungal activity against Scedosporium boydii FMR 8627 infected in immunosuppressed OF1 mouse assessed as prolonged survival of mouse at 20 mg/kg, po BID administered 24 hrs postinfection for 10 days measured after 20 days; type: functional, organism-based; set-up: dose 20 mg/kg
How it was run: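 Male OF1 mice were immunosuppressed 1 day before infection with cyclophosphamide 200 mg/kg i.p. plus 5-fluorouracil 150 mg/kg i.v. They were infected i.v. via a lateral tail vein with 1 × 10^4 CFU/mouse in 0.2 ml saline. Oral dosing was 10 or 20 mg/kg twice daily, or 20 or 40 mg/kg once daily (those mice and controls drank grapefruit juice from day −3). Dosing ran 24 h post-challenge for 10 days; 10 mice/group; observed daily to day 20; Kaplan-Meier with log rank test.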

Scedosporium boydii [9] = experiment: Antifungal activity against Scedosporium boydii FMR 6694 by broth dilution method; type: functional
[10] = Antifungal activity against Scedosporium aurantiacum CBS 116910 by broth dilution method; type: functional
[11] = Antifungal activity against Scedosporium aurantiacum CBS 116910 infected in immunosuppressed OF1 mouse assessed as prolonged survival of mouse at 20 mg/kg, po BID administered 24 hrs postinfection for 10 days measured after 20 days; type: functional, organism-based; set-up: dose 20 mg/kg
How it was run: (§1)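 Male OF1 mice, groups of 10, immunosuppressed 1 day before infection with cyclophosphamide 200 mg/kg i.p. plus 5-fluorouracil 150 mg/kg i.v. Infected i.v. via tail vein with 1 × 10^4 CFU in 0.2 ml saline. Oral treatment began 24 h post-challenge for 10 days. Mice checked daily for 20 days. Survival by Kaplan-Meier, compared by log rank test.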

Scedosporium aurantiacum [12] = experiment: Antifungal activity against Scedosporium aurantiacum IHEM 15458 infected in immunosuppressed OF1 mouse assessed as reduction in brain fungal burden at 20 mg/kg, po BID administered 24 hrs postinfection for 10 days measured after 20 days; type: functional, organism-based; set-up: dose 20 mg/kg
Scedosporium apiospermum [13] = experiment: Antifungal activity against Scedosporium apiospermum IHEM 14464 infected in immunosuppressed OF1 mouse assessed as prolonged survival of mouse at 40 mg/kg, po BID administered 24 hrs postinfection for 10 days measured after 20 days; type: functional, organism-based; set-up: dose 40 mg/kg
Scedosporium boydii [14] = experiment: Antifungal activity against Scedosporium boydii FMR 6694 infected in immunosuppressed OF1 mouse assessed as prolonged survival of mouse at 40 mg/kg, po BID administered 24 hrs postinfection for 10 days measured after 20 days; type: functional, organism-based; set-up: dose 40 mg/kg
Scedosporium apiospermum [15] = experiment: Antifungal activity against Scedosporium apiospermum IHEM 14464 infected in immunosuppressed OF1 mouse assessed as reduction in brain fungal burden at 20 mg/kg, po BID administered 24 hrs postinfection for 10 days measured after 20 days; type: functional, organism-based; set-up: dose 20 mg/kg
Scedosporium apiospermum [16] = experiment: Antifungal activity against Scedosporium apiospermum IHEM 14464 infected in immunosuppressed OF1 mouse assessed as reduction in kidney fungal burden at 20 mg/kg, po BID administered 24 hrs postinfection for 10 days measured after 20 days; type: functional, organism-based; set-up: dose 20 mg/kg
Scedosporium boydii [17] = experiment: Antifungal activity against Scedosporium boydii FMR 8627 infected in immunosuppressed OF1 mouse assessed as reduction in brain fungal burden at 20 mg/kg, po BID administered 24 hrs postinfection for 10 days measured after 20 days; type: functional, organism-based; set-up: dose 20 mg/kg
Scedosporium boydii [18] = experiment: Antifungal activity against Scedosporium boydii FMR 6694 infected in immunosuppressed OF1 mouse assessed as prolonged survival of mouse at 20 mg/kg, po BID administered 24 hrs postinfection for 10 days measured after 20 days; type: functional, organism-based; set-up: dose 20 mg/kg; how it was run: as §1
Scedosporium boydii [19] = experiment: Antifungal activity against Scedosporium boydii FMR 8627 infected in immunosuppressed OF1 mouse assessed as reduction in kidney fungal burden at 40 mg/kg, po BID administered 24 hrs postinfection for 10 days measured after 20 days; type: functional, organism-based; set-up: dose 40 mg/kg
Scedosporium boydii [20] = experiment: Antifungal activity against Scedosporium boydii FMR 8627 by broth dilution method; type: functional
Scedosporium boydii [21] = experiment: Antifungal activity against Scedosporium boydii FMR 6694 infected in immunosuppressed OF1 mouse assessed as reduction in kidney fungal burden at 20 mg/kg, po BID administered 24 hrs postinfection for 10 days measured after 20 days; type: functional, organism-based; set-up: dose 20 mg/kg
Scedosporium aurantiacum [22] = experiment: Antifungal activity against Scedosporium aurantiacum CBS 116910 infected in immunosuppressed OF1 mouse assessed as reduction in brain fungal burden at 20 mg/kg, po BID administered 24 hrs postinfection for 10 days measured after 20 days; type: functional, organism-based; set-up: dose 20 mg/kg
Scedosporium apiospermum [23] = experiment: Antifungal activity against Scedosporium apiospermum IHEM 14464 infected in immunosuppressed OF1 mouse assessed as prolonged survival of mouse at 20 mg/kg, po BID administered 24 hrs postinfection for 10 days measured after 20 days; type: functional, organism-based; set-up: dose 20 mg/kg; how it was run: as §1
Scedosporium boydii [24] = experiment: Antifungal activity against Scedosporium boydii FMR 8627 infected in immunosuppressed OF1 mouse assessed as reduction in kidney fungal burden at 20 mg/kg, po BID administered 24 hrs postinfection for 10 days measured after 20 days; type: functional, organism-based; set-up: dose 20 mg/kg
Scedosporium boydii [25] = experiment: Antifungal activity against Scedosporium boydii FMR 8627 infected in immunosuppressed OF1 mouse assessed as prolonged survival of mouse at 40 mg/kg, po BID administered 24 hrs postinfection for 10 days measured after 20 days; type: functional, organism-based; set-up: dose 40 mg/kg
Scedosporium boydii [26] = experiment: Antifungal activity against Scedosporium boydii FMR 6694 infected in immunosuppressed OF1 mouse assessed as reduction in brain fungal burden at 20 mg/kg, po BID administered 24 hrs postinfection for 10 days measured after 20 days; type: functional, organism-based; set-up: dose 20 mg/kg
[27] = Antifungal activity against Scedosporium aurantiacum IHEM 15458 infected in immunosuppressed OF1 mouse assessed as prolonged survival of mouse at 40 mg/kg, po BID administered 24 hrs postinfection for 10 days measured after 20 days; type: functional, organism-based; set-up: dose 40 mg/kg
Scedosporium boydii [28] = experiment: Antifungal activity against Scedosporium boydii FMR 6694 infected in immunosuppressed OF1 mouse assessed as reduction in kidney fungal burden at 40 mg/kg, po BID administered 24 hrs postinfection for 10 days measured after 20 days; type: functional, organism-based; set-up: dose 40 mg/kg
Scedosporium aurantiacum [29] = experiment: Antifungal activity against Scedosporium aurantiacum CBS 116910 infected in immunosuppressed OF1 mouse assessed as reduction in kidney fungal burden at 20 mg/kg, po BID administered 24 hrs postinfection for 10 days measured after 20 days; type: functional, organism-based; set-up: dose 20 mg/kg
Scedosporium apiospermum [30] = experiment: Antifungal activity against Scedosporium apiospermum CBS 117407 infected in immunosuppressed OF1 mouse assessed as reduction in kidney fungal burden at 40 mg/kg, po BID administered 24 hrs postinfection for 10 days measured after 20 days; type: functional, organism-based; set-up: dose 40 mg/kg
[31] = Antifungal activity against Scedosporium aurantiacum CBS 116910 infected in immunosuppressed OF1 mouse assessed as prolonged survival of mouse at 40 mg/kg, po BID administered 24 hrs postinfection for 10 days measured after 20 days; type: functional, organism-based; set-up: dose 40 mg/kg
[32] = Antifungal activity against Scedosporium aurantiacum IHEM 15458 infected in immunosuppressed OF1 mouse assessed as prolonged survival of mouse at 20 mg/kg, po BID administered 24 hrs postinfection for 10 days measured after 20 days; type: functional, organism-based; set-up: dose 20 mg/kg; how it was run: as §1
Scedosporium apiospermum [33] = experiment: Antifungal activity against Scedosporium apiospermum CBS 117407 infected in immunosuppressed OF1 mouse assessed as prolonged survival of mouse at 20 mg/kg, po BID administered 24 hrs postinfection for 10 days measured after 20 days; type: functional, organism-based; set-up: dose 20 mg/kg; how it was run: as §1
Scedosporium aurantiacum [34] = experiment: Antifungal activity against Scedosporium aurantiacum CBS 116910 infected in immunosuppressed OF1 mouse assessed as reduction in kidney fungal burden at 40 mg/kg, po BID administered 24 hrs postinfection for 10 days measured after 20 days; type: functional, organism-based; set-up: dose 40 mg/kg
Scedosporium apiospermum [35] = experiment: Antifungal activity against Scedosporium apiospermum CBS 117407 infected in immunosuppressed OF1 mouse assessed as prolonged survival of mouse at 40 mg/kg, po BID administered 24 hrs postinfection for 10 days measured after 20 days; type: functional, organism-based; set-up: dose 40 mg/kg
[36] = Antifungal activity against Scedosporium aurantiacum IHEM 15458 by broth dilution method; type: functional

C[C@@H](c1ncncc1F)[C@](O)(Cn1cncn1)c1ccc(F)cc1F [VORICONAZOLE]
Activity (Scedosporium apiospermum [1]): Active | MIC (Scedosporium apiospermum [2]): 0.5 µg/mL (≈ 1.43 µM) | Activity (Scedosporium aurantiacum [3]): Active | Activity (Scedosporium aurantiacum [4]): Active | MIC (Scedosporium apiospermum [5]): 0.25 µg/mL (≈ 0.716 µM) | Activity (Scedosporium apiospermum [6]): Active | Activity (Scedosporium apiospermum [7]): Active | Activity (Scedosporium boydii [8]): Active | MIC (Scedosporium boydii [9]): 1 µg/mL (≈ 2.86 µM) | MIC [10]: 32 µg/mL (≈ 91.6 µM) | Activity [11]: Active | Activity (Scedosporium aurantiacum [12]): Active | Activity (Scedosporium apiospermum [13]): Active | Activity (Scedosporium boydii [14]): Active | Activity (Scedosporium apiospermum [15]): Active | Activity (Scedosporium apiospermum [16]): Active | Activity (Scedosporium boydii [17]): Active | Activity (Scedosporium boydii [18]): Active | Activity (Scedosporium boydii [19]): Active | MIC (Scedosporium boydii [20]): 0.5 µg/mL (≈ 1.43 µM) | Activity (Scedosporium boydii [21]): inactive | Activity (Scedosporium aurantiacum [22]): Active | Activity (Scedosporium apiospermum [23]): Active | Activity (Scedosporium boydii [24]): Active | Activity (Scedosporium boydii [25]): Active | Activity (Scedosporium boydii [26]): inactive | Activity [27]: Active | Activity (Scedosporium boydii [28]): inactive | Activity (Scedosporium aurantiacum [29]): Active | Activity (Scedosporium apiospermum [30]): Active | Activity [31]: Active | Activity [32]: Active | Activity (Scedosporium apiospermum [33]): Active | Activity (Scedosporium aurantiacum [34]): Active | Activity (Scedosporium apiospermum [35]): Active | MIC [36]: 1 µg/mL (≈ 2.86 µM)
